Screens from PubChem BioAssay.
INS-1E GSIS act – primary screen for activators of insulin secretion dependent on glucose, INS-1E cells, GLuc reporter luminescence; INS-1E GLuc reporter insulin secretion, 2-3 h; activation, % at 16.6 µM; 0.61% of 370,000 active; AID 743287;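 active = lowest replicate activation of at least 40%, so every replicate reaches that level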;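 also: 0% = median of neutral control wells and 100% = median of IBMX positive control wells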
HIV Env fusion – blocks HIV Env-driven cell-cell fusion; HeLa-JRFL Env/CEM21 cell fusion, luciferase; 1.1% of 360,000 active; inhibition, % at 12.3 µM;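 active = mean replicate inhibition score of at least 50 and every replicate individually at or above 50; inconclusive = only one of the two criteria met; inactive = mean below 50 and not all replicates reaching 50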;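 also: 0% = plate neutral controls and 100% = maraviroc near 300 nM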
FN deposition inh – fibronectin deposition inhibition. AID 743247. AH1F fibroblasts, Alexa488-fibronectin deposition fluorescence, overnight. inhibition, % at 12.6 µM. 0.086% of 350,000 active;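 active = mean inhibition across replicates of 30% or more, regardless of how many single replicates reach that level; inconclusive = mean under 30% yet at least half of replicates reach 30%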;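 also: positive control wells lacked labelled fibronectin entirely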
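Material: AH1F fibroblasts assembling fluorescent fibronectin matrix; amount: 10000 AH1F cells/well; medium: DMEM, 2% serum; reagent: Alexa488-fibronectin, 24 nM final in well; dosing: single compound dose, delivered by pin transfer; incubation: 1 h adhesion, overnight exposure; detection: fluorescence after three HBSS washes, excitation 485 nm, emission 525 nm; measure: fibronectin deposition inhibition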
ERp5 block – ERp5 (human) disulfide isomerase inhibition | Q15084 | ERp5 insulin aggregation, absorbance 650 nm, 90 min | inhibition, % at 9.99 µM | 0.05% of 350,000 active | AID 651711;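 active = mean replicate inhibition above about 25%, with every replicate also reaching it, limit read from the data, passing the limit was not always enough; inconclusive = only one of those two criteria met; inactive = neither criterion met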
Target sequence (Q15084 whole entry, looked up): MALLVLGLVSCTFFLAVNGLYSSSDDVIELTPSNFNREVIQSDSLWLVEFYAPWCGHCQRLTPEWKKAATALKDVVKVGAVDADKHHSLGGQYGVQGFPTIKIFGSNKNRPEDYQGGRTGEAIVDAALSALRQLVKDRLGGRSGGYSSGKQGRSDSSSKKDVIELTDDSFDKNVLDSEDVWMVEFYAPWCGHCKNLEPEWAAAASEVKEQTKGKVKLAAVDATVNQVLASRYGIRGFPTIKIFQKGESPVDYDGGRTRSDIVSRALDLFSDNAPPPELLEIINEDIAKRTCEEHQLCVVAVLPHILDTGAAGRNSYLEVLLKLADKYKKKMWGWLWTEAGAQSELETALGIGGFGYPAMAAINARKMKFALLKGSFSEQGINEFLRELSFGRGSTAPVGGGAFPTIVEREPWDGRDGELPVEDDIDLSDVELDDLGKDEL
PDI turbidity – inhibitors of human protein disulfide isomerase | inhibition, % at 10 µM | P07237 | 0.052% of 350,000 active | PDI insulin aggregation turbidity, A650, 90 min;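 active = mean inhibition across replicates of 30% or more, whatever share of single replicates reach that level; inconclusive = mean inhibition below 30% while every single replicate reaches 30%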
Active calls of the source: *; ? = inconclusive; . = not tested or not shown; [ ] = remark or other dose. This is a sample that favours compounds with a hit; in the whole collection about 1.4% have one here.

SMILES	INS-1E GSIS act	HIV Env fusion	FN deposition inh	ERp5 block	PDI turbidity
C[C@H](CO)N1C[C@H](C)[C@H](CN(C)C(=O)Nc2ccccc2)Oc2ccc(NC(=O)Cn3cnnn3)cc2CC1=O	-8	-68[16.7 µM]	.	-2	.
CCCCOCCCNc1ncnc2c1[nH]c1ccccc12	.	88*	-1	.	-3
COc1ccc2c(c1)C(=NNC(=O)c1ccccn1)c1cc(OC)ccc1-2	146*	-51	1	.	-10
Cc1cccc(Cn2cnc3c(nnn3Cc3ccc(Cl)cc3)c2=O)c1	-1	60*	4	.	-2
COc1cccc(S(=O)(=O)Nc2ccc3c(c2)C(=O)N(C)[C@H]2CC[C@H](CC(=O)O)O[C@@H]2CO3)c1	4	-8[16.7 µM]	-10	.	.
COc1ccc2oc(-c3ccc(NC(=O)c4ccc(N5CCOCC5)c([N+](=O)[O-])c4)cc3)nc2c1	109*	.	.	.	-18
O=C(Nc1ccc(Cl)c(Cl)c1)Nc1nc(-c2ccccc2)cs1	166*	35	-10	.	-10
CCN(Cc1nc2cc(Cl)ccc2c(=O)[nH]1)C(=O)c1cc(C2CC2)nn1-c1ccccc1	-51	86*	1	5	-1
CCCC(=O)Nc1ccc2c(c1)OC[C@@H](C)N(Cc1cccc(F)c1)C[C@@H](C)[C@@H](OC)CN(C)C2=O	-20	.	8	-2	.
CC(=O)Nc1ccc2c(c1)C(=O)N(C)C[C@H](C)[C@H](CN(C)C(=O)OC(C)(C)C)O2	-5	.	.	.	.
COc1ccc(CSc2ncn[nH]2)cc1[N+](=O)[O-]	61*	4	7	.	6
Cc1ccc(NC(=O)C(=O)NCC2CCCN2S(=O)(=O)c2cccs2)cc1C (stereo not given)	-12	25	13	-1	1
COc1cccc(C(=O)Nc2ccc3c(c2)C(=O)N(C)C[C@H](OC)[C@@H](C)CN(C(C)=O)[C@@H](C)CO3)c1	11	3[16.7 µM]	-1	9	.
O=C(Cn1ncc2c(=O)oc3ccccc3c21)N1CCC(N2CCCCC2)CC1	.	74*	2	3	.
COc1ccccc1CNC(=O)C[C@H]1CC[C@H]2[C@@H](COC[C@H](O)CN2Cc2cccc(-c3ccncc3)c2)O1	-3	4[16.7 µM]	2	.	.
CCOc1cc(-c2noc(CCC(=O)NCCc3ccccc3)n2)ccc1OC	1	21	1	4	15
C[C@H](CO)N1C[C@H](C)[C@@H](CN(C)Cc2ccc(-c3ccccc3)cc2)Oc2ncc(-c3cccnc3)cc2C1=O	-17	-3[16.7 µM]	.	-2	.
COc1ccc(-c2ccc(-c3noc(-c4ccco4)n3)c(OC)n2)cc1	55*	-72	.	.	2
O=C(C[C@H]1C[C@H]2c3cc(NC(=O)C4CCC4)ccc3O[C@H]2[C@H](CO)O1)NCc1ccc2c(c1)OCO2	15	81*[16.7 µM]	6	6	.
C[C@H](CO)N1C[C@H](C)[C@H](CN(C)C(=O)Nc2ccc(C(F)(F)F)cc2)Oc2c(NS(=O)(=O)c3ccc(F)cc3)cccc2C1=O	-16	57*[16.7 µM]	.	0	.
CC(C)(C)OC(=O)CC[C@@H](C(=O)N1CCN(C(=O)OC(C)(C)C)CC1)n1cc(C(Cc2ccc(O)cc2)NC(=O)OC(C)(C)C)nn1 (stereo not given in full)	-19	62*	5	7	4
C[C@H](CO)N1C[C@H](C)[C@H](CN(C)C(=O)Cc2cccnc2)Oc2ncc(C3=CCCCC3)cc2C1=O	4	8[16.7 µM]	-25	3	.
Cc1oc(-c2cccc(Cl)c2)nc1CN1CCCC(C(=O)NCc2ccco2)C1 (stereo not given)	.	7	-4	.	1
CO[C@H]1CN(C)C(=O)c2cc(NC(=O)NC(C)C)ccc2OC[C@@H](C)N(C(=O)NC(C)C)C[C@@H]1C	2	2[16.7 µM]	3	12	.
CO[C@@H]1CN(C)C(=O)c2ccc(NC(=O)Cc3ccccc3)cc2OC[C@@H](C)N(C(C)=O)C[C@@H]1C	9	.	14	-1	.
SMILES	INS-1E GSIS act	HIV Env fusion	FN deposition inh	ERp5 block	PDI turbidity
C[C@H]1CN([C@@H](C)CO)C(=O)c2ccccc2-c2ccccc2CO[C@@H]1CN(C)Cc1cccc(F)c1	-7	.	-3	.	.
CN1c2ccc(C#Cc3cccnc3)cc2[C@@H]2[C@@H](CCN2S(=O)(=O)c2ccccc2F)[C@H]1CO	-45	.	13	-4	.
Cc1cc(C)cc(Oc2cc(NC(=O)c3cn(C)nc3C)cc([N+](=O)[O-])c2)c1	.	59*	3	.	9
C[C@H]1CN([C@@H](C)CO)C(=O)c2cc(C#CCN(C)C)cnc2O[C@@H]1CN(C)Cc1ccc(-c2ccccc2)cc1	5	-14[16.7 µM]	.	1	.
CC(NC(=O)C(=O)N1CCOCC1)C(c1cccs1)N1CCN(c2ccccc2)CC1 (stereo not given)	9	10	-1	-2	6
C[C@H]1CCCCO[C@H](CN(C)C(=O)Nc2ccc(C(F)(F)F)cc2)[C@@H](C)CN([C@@H](C)CO)C(=O)c2cc(NC(=O)Nc3ccccc3)ccc2O1	2	64*[16.7 µM]	-10	-3	.
CNC[C@@H]1Oc2cc(C#Cc3cccnc3)ccc2S(=O)(=O)N([C@@H](C)CO)C[C@@H]1C	-3	-25[16.7 µM]	-4	-9	.
CCCNC(=O)C[C@@H]1C[C@@H]2c3cc(NS(C)(=O)=O)ccc3O[C@@H]2[C@H](CO)O1	-3	.	-5	32*	.
Nc1ccc(N2CCOCC2)c2nonc12	-2	-1	.	22	66*
COc1ccc(CCn2c(N)c(S(=O)(=O)c3cccs3)c3nc4ccccc4nc32)cc1OC	6	.	.	2	3
COc1ccc(CNCC(O)(c2ccc(Cl)cc2)c2ccc(Cl)cc2)cc1OC	.	63*	21	.	-7
O=S(=O)(NCC1CCCO1)c1ccc(S(=O)(=O)N(Cc2ccccn2)C2CC2)cc1 (stereo not given)	8	4	-5	.	17
N#Cc1ccccc1Cn1c(=O)n(CCCC(=O)NCc2ccc3c(c2)OCO3)c(=O)c2ccccc21	7	.	.	.	-10
C[C@H]1CCCCO[C@H](CN(C)S(=O)(=O)c2cccs2)[C@@H](C)CN([C@@H](C)CO)C(=O)c2cc(NC(=O)c3ccccc3)ccc2O1	-10	4[16.7 µM]	.	.	.
COC(=O)c1nn(-c2ccc3c(c2)CCN3C(C)=O)cc1O	2	73*	4	.	5
O=C(/C=C/c1ccc(Br)cc1)c1ccc(NC(=O)c2ccco2)cc1	114*	-30	.	.	1
CCC(=O)Nc1ccc2c(c1)C(=O)N(C)[C@@H]1CC[C@@H](CC(=O)NCC3CC3)O[C@H]1CO2	10	12[16.7 µM]	-3	-1	.
C#Cc1cccc(-n2nnc(C(=O)OC)c2-c2ccccc2)c1	40*	3	0	2	2
Cc1ccc(-n2nnnc2SCC(=O)c2c(N)n(CC(C)C)c(=O)n(C)c2=O)cc1	-8	59*	.	.	-6
CC(=O)Nc1nc(-c2ccc3c(c2)CCN3S(C)(=O)=O)cs1	7	-10	.	11	2
C#CCOCCOCCOCCNc1nc(N2CCOCC2)nc(N2CCN(C(=O)[C@H](Cc3cc4ccccc4[nH]3)n3cc([C@@H](N)C(C)CC)nn3)CC2)n1 (stereo not given in full)	-12	19	-5	1	9
COc1cccc(S(=O)(=O)Nc2ccc3c(c2)[C@H]2C[C@@H](CC(=O)N4CCCCC4)O[C@@H](CO)[C@H]2O3)c1	-3	2[16.7 µM]	.	2	.
C[C@H]1CN([C@@H](C)CO)C(=O)Cc2cc(NC(=O)Nc3ccc(C(F)(F)F)cc3)ccc2O[C@H]1CN(C)Cc1ccc(C(F)(F)F)cc1	-2	-2[16.7 µM]	.	1	.
COCCNC(=O)CCCn1c(=O)c2ccccc2n(Cc2ccccc2C#N)c1=O	54*	7	1	1	-1
Cc1cc(SCC(=O)N2CCCC2=O)nc2ccccc12	.	58*	1	2	-1
